CHRM1 PAM: potentiates human M1 receptor response to acetylcholine. P11229. CHO-K1 hM1, Fluo-8 calcium fluorescence, ACh EC20; 0% = ACh EC20, 100% = maximal ACh. activation, % at 3 µM. hit rate 0.088% among 360,000; in the data active = activation above about 19%, passing the limit was not always enough
CHRM1 antagonist: blocks human M1 muscarinic receptor. P11229. CHO-K1 hM1, Fluo-8 calcium fluorescence, ACh EC80 antagonist. inhibition, % at 3 µM. hit rate 1.3% among 360,000. AID 588852;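 active = percent inhibition above its own plate's cutoff, namely the mean of that plate's compound wells plus 3 SD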;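 note: peak over basal fluorescence ratio during 140 s after agonist addition; 0% = ACh EC80 plus DMSO and 100% = DMSO alone without agonist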
M1 ag: human M1 muscarinic receptor agonism. P11229. CHO-K1 hM1, Fluo-8 calcium fluorescence, agonist mode; 0% DMSO, 100% acetylcholine EC100. activation, % at 3 µM. hit rate 0.33% among 360,000. AID 588814;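 active = activation above the run's mean compound activation plus 3 SD, cut at about 16% in these data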;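 note: peak over basal fluorescence ratio within a 140 s kinetic read after compound addition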
TAAR1 antagonist: human TAAR1 antagonism; Q96RJ0; CHO RD-HGA16 TAAR1, Fluo-8 calcium fluorescence, antagonist; hit rate 1.5% among 360,000; inhibition, % at 3 µM; AID 624466;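 active = inhibition above a per-plate cutoff, the mean inhibition of test compounds on that plate plus 3 SD, cut at about 49% in these data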;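 note: 0% = DMSO plus EC80 beta-PEA response and 100% = DMSO alone without agonist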
Target sequence (Q96RJ0 whole entry, looked up): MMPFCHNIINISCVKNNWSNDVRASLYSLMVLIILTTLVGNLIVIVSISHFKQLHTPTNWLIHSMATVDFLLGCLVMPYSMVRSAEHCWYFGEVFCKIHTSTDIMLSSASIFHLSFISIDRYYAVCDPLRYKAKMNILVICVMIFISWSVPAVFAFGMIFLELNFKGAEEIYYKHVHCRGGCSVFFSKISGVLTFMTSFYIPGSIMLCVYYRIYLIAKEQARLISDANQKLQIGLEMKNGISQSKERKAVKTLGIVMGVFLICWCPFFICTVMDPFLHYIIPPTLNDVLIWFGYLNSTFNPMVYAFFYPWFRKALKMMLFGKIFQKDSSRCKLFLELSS
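System: CHO RD-HGA16 cells bearing hTAAR1. Reagent: EC80 β-phenethylamine stimulus. Schedule: seeding 17-24 h prior, 75-min 37 °C, 30-min RT dye loading. Signal: Fluo-8 intracellular calcium dye fluorescence, real-time kinetic reads. Read-out: % inhibition from peak post-agonist over basal fluorescence ratio. Benchmarks: vehicle wells and EC80 agonist wells. Replicates: n of 1.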
TAAR1 agonist: human TAAR1 agonism | hit rate 0.99% among 360,000 | AID 624467 | activation, % at 3 µM | CHO RD-HGA16 TAAR1, Fluo-8 calcium fluorescence; vehicle wells 0%, saturating PEA agonist 100% | Q96RJ0;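 active = activation above the mean activation of all test compounds in the run plus 3 SD, cut at about 38% in these data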
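Repeats: no replicates (n 1) | Material: CHO-derived RD-HGA16 cells with stable Gα16 and human TAAR1 | Technique: Kinetic Fluo-8 calcium fluorescence | Schedule: 17-24 h seeding, 75 min 37 °C dye, 30 min RT | Evaluation: % activation from peak over basal fluorescence ratio, DMSO-to-PEA scaled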
TAAR1 nonsel count: counter-screen for TAAR1 antagonists: nonselective antagonists; shares compounds with TAAR1 antagonist; counterscreen cell line, calcium fluorescence, antagonist mode; inhibition, % at 3 µM; hit rate 77% among 2,400; AID 651780; in the data active = inhibition above about 22%;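 note: CHO-Ga16 host cells stimulated with ATP at an EC80 level; 0% = agonist EC80 plus vehicle and 100% = vehicle without agonist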
TAAR1 ant conf: confirmation of human TAAR1 antagonists; shares compounds with TAAR1 antagonist; TAAR1-expressing cells, fluorescence antagonist read-out; inhibition, % at 3 µM; hit rate 40% among 2,400; AID 651785; in the data active = inhibition above about 49%;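 note: CHO-Ga16 host cells challenged with agonist PEA near its EC80; 0% = agonist at EC80 plus vehicle and 100% = vehicle with no agonist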
Ga16 ag counter: nonselective Ga16 agonist in TAAR1 antagonist counter-screen | Ga16-expressing cells, calcium fluorescence, agonist counterscreen | shares compounds with TAAR1 antagonist | hit rate 18% among 2,400 | activation, % at 3 µM; in the data active = activation above about 12%;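 note: 0% = vehicle wells and 100% = saturating stimulus response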
TAAR1 ag counter: counter-screen for human TAAR1 antagonists: TAAR1 agonists | activation, % at 3 µM | hit rate 2% among 2,400 | shares compounds with TAAR1 antagonist | AID 651955 | hTAAR1 cell line, fluorescence activation, agonist mode; in the data active = activation above about 37%;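 note: CHO cells stably expressing TAAR1 with calcium dye readout; 0% = DMSO vehicle and 100% = full agonist response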
Numbers without * were called inactive; . = not tested or not shown. Most compounds without a hit are left out; they make up all but 3.4% or so of the library.

SMILES | CHRM1 PAM | CHRM1 antagonist | M1 ag | TAAR1 antagonist | TAAR1 agonist | TAAR1 nonsel count | TAAR1 ant conf | Ga16 ag counter | TAAR1 ag counter
CCCCc1nnn2c1C1c3cc(-c4cccnc4)ccc3CCN1C(=O)C2 (stereo unspecified) | . | . | . | -27 | -1 | . | . | . | .
COc1ccc(CCn2c(C)cc(C(=O)COC(=O)c3cnc(C)cn3)c2C)cc1 | 16 | -39 | -2 | 6 | 7 | . | . | . | .
CC(C)(C)OC(=O)C[C@@H]1C/C=C\C[C@@H](CC(=O)N[C@@H](CO)Cc2ccccc2)C(=O)NC[C@@H](c2ccccc2)OC1=O | -12 | 18 | -8 | 67* | 16 | 28* | 47 | 6 | 4
CC(C)[C@H](NS(=O)(=O)c1ccc2c(c1)OCCO2)C(=O)OCC(=O)Nc1cc(Cl)ccc1Cl | -16 | 31* | 1 | 76* | 21 | 39* | 61* | 11 | 11
C[C@H](O)[C@@H]1CN2CCc3c([nH]c4ccccc34)[C@@H]2C[C@@H]1N(C)CC1CCCCC1 | . | . | . | -11 | 0 | . | . | . | .
COc1ccc(C(=O)Nc2nc(CC(=O)NCc3c(F)cccc3F)cs2)cc1 | -7 | 0 | 2 | 71* | 13 | 25* | 50* | 14* | 12
CCOc1ccc2nc(NC(=O)CS(=O)(=O)c3ccc(C)cc3)sc2c1 | 3 | -2 | -2 | 55* | 6 | 20 | 38 | 2 | 3
CCN=C1NC(c2cccc(F)c2)C(C(=O)OC)=C(C)N1Cc1ccccc1C(F)(F)F (stereo unspecified) | . | . | . | -2 | 8 | . | . | . | .
O=C(C1=C[C@@H](c2ccc(C(F)(F)F)cc2)C[C@@H](OCc2ccc(CO)cc2)O1)N1CCN(Cc2ccc3c(c2)OCO3)CC1 | 0 | 3 | -4 | 55* | 10 | 32* | 34 | 4 | 4
O=[N+]([O-])c1cc(S(=O)(=O)NCc2ccco2)ccc1NN=Cc1ccccn1 | . | . | . | 3 | 1 | . | . | . | .
COc1cc(CNc2cccc3c2S(=O)(=O)N([C@H](C)c2ccccc2)C[C@@H](COCc2ccccc2)O3)cc(OC)c1OC | . | . | . | 5 | 2 | . | . | . | .
CC(OC(=O)C(C)Oc1ccccc1)C(=O)Nc1ccc(S(=O)(=O)N2CCCCC2)cc1 (stereo unspecified) | -9 | 6 | -5 | -2 | 6 | . | . | . | .
CCOC(=O)C1=C(C)Nc2ccccc2N=C1NC(=O)c1oc2ccccc2c1COC | -5 | 26 | -3 | 70* | 14 | 30* | 46 | 6 | 7
Cc1cccc(C(=O)Oc2ccc(/C=N/NC(=O)c3ccccc3O)cc2)c1 | -18 | 23 | -2 | 68* | 7 | 49* | 58* | 8 | 4
COc1ccc(NC(=O)C2(C)CCN2Cc2ccc(C(C)C)cc2)cc1OC (stereo unspecified) | 14 | -22 | 0 | -34 | 0 | . | . | . | .
Fc1cccc(NC(=S)NNc2c3ccccc3nc3ccccc23)c1 | 3 | -7 | -7 | 53* | 0 | 40* | 48 | 3 | 1
CCCCN(Cc1cc2cc(OC)ccc2[nH]c1=O)S(=O)(=O)c1ccc(C)cc1 | -9 | 8 | -1 | 77* | 5 | 14 | 48 | 7 | 22
COc1ccc(C#Cc2ccc(C3=CC(=O)CC(C)(C)C3=O)cc2)cc1 | -2 | -1 | -1 | 81* | 5 | 28* | 43 | 4 | 3
COc1ccc(/C(C)=N/NC(=O)c2ccccc2OCc2ccccc2)c(OC)c1 | 1 | -4 | -6 | 30 | 8 | . | . | . | .
Cc1nn(-c2ccccn2)c2c1-c1nc(N3CCOCC3)ncc1CC2 | -3 | 15 | 0 | 70* | 15 | 27* | 49* | 6 | 5
Cn1c(C(=O)Nc2ccc3c(c2)OCCO3)cc2c(=O)n(C)c3ccccc3c21 | -4 | -6 | 1 | 52* | 3 | 10 | 35 | 8 | 13
COc1cc(/C=C/C(=O)OCC(=O)NCCC2=CCCCC2)cc(OC)c1OC | -1 | -3 | -4 | 2 | 3 | . | . | . | .
COC(=O)[C@H](CCSC)NC(=O)NCc1cccs1 | 5 | -11 | -3 | 107* | 12 | -5 | 0 | 0 | -2
COc1ccc(C(C)NC(=O)c2ccncc2)cc1OC (stereo unspecified) | 10 | -12 | -2 | -2 | 1 | . | . | . | .
C=CC[C@@H](CC(=O)N(CCO)Cc1ccccc1)C(=O)NC[C@H](OC(=O)[C@@H](CC=C)Cc1ccc(F)cc1)c1ccccc1 | -17 | 34* | -1 | 89* | 20 | 36* | 63* | 9 | 10
SMILES | CHRM1 PAM | CHRM1 antagonist | M1 ag | TAAR1 antagonist | TAAR1 agonist | TAAR1 nonsel count | TAAR1 ant conf | Ga16 ag counter | TAAR1 ag counter
COCCN(Cc1ccc(C)cc1)C(=O)[C@@H](Cc1ccccc1)NC(=O)[C@H]1O[C@@H](n2ccc(=O)[nH]c2=O)[C@H](O)[C@@H]1O | . | . | . | -33 | 0 | . | . | . | .
Cc1cc(NS(=O)(=O)c2ccc(NC(=O)c3c(F)c(F)c(F)c(F)c3F)cc2)nc(C)n1 | 8 | -12 | -2 | 0 | 0 | . | . | . | .
CCOC(=O)N1CCC(N2Cc3cccc(C(=O)NCc4ccc(C)cc4)c3C2=O)CC1 | -1 | -7 | -3 | -7 | 1 | . | . | . | .
COc1cc(-c2cc(C(=O)NCc3ccco3)c3ccccc3n2)cc(OC)c1OC | -2 | 2 | -2 | 57* | 11 | 23* | 42 | 8 | 7
Cc1cc(O)cc(=O)n1-c1cc(Cl)cc(Cl)c1 | . | . | . | -16 | 5 | . | . | . | .
CCCS(=O)(=O)N1CCN(Cc2ccccc2C(F)(F)F)CC1 | 7 | 2 | -4 | 2 | 2 | . | . | . | .
CC(C)(C)NC(=O)COC(=O)c1ccccc1OCC(=O)Nc1ccc(Br)cc1 | 1 | 0 | -3 | 51* | 10 | 24* | 43 | 9 | 8
CCCn1c(N)c(C(=O)COC(=O)c2cccc(S(=O)(=O)N3CCOCC3)c2)c(=O)[nH]c1=O | -2 | 8 | -5 | -9 | 14 | . | . | . | .
Cc1cccc(C(=O)Oc2ccc(/C=N/NC(=O)c3ccc(O)cc3)cc2)c1 | -12 | 41* | 0 | 73* | 13 | 37* | 54* | 10 | 17
COc1ccc(NC(=O)CCNS(=O)(=O)c2ccc(C)c(C)c2)cc1OC | 16 | -20 | 1 | -10 | 1 | . | . | . | .
COc1ccc2c(COC(=O)CNS(=O)(=O)c3ccccc3)cc(=O)oc2c1 | 0 | 5 | -4 | -22 | 2 | . | . | . | .
Cc1ccnc2nc(C(=O)OCC(=O)N3CC(C)CC(C)C3)nn12 (stereo unspecified) | 2 | -5 | -2 | -34 | 0 | . | . | . | .
